# Hits are enriched below; roughly 2.5% of the tested compounds scored in any of these assays.
# TCR CD3 inh: inhibitors of human TCR-CD3 interaction | 360,000 tested, 0.37% active | inhibition, % at 9.4 µM | TAMRA-labeled TCR probe fluorescence, biochemical;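 further: recombinant mutant TCR 2C K166C tagged with TAMRA read by polarization; 0% = receptor in buffer alone and 100% = receptor with positive control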
# SIAE inh: blocks human sialic acid acetylesterase; 370,000 tested, 0.69% active; Q9HAT2; AID 1053197; SIAE FP-Rh probe binding, fluorescence polarization; inhibition, % at 9.66 µM;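 active means inhibition above a cutoff: mean of compounds within the control limits plus 3 SD of those, cut at about 17% in these data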;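 further: 0% = plate median of compound wells and 100% = probe without SIAE protein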
# Target sequence (Q9HAT2 whole entry, looked up): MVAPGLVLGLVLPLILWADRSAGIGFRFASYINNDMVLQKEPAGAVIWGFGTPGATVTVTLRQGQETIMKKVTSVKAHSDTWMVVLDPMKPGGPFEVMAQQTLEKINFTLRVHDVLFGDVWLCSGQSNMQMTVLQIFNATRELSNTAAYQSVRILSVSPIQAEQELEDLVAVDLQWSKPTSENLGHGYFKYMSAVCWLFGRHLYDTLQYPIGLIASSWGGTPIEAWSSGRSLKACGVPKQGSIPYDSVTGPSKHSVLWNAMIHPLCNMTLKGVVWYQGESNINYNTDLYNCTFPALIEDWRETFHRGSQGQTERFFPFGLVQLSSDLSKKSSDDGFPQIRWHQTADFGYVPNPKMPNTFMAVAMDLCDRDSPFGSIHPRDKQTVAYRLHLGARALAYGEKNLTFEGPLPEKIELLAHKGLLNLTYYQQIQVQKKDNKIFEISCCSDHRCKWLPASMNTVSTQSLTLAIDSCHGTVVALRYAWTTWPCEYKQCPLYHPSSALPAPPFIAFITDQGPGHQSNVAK
# rCAG binder: r(CAG) repeat RNA binding; 370,000 tested, 1.3% active; AID 651821; TO-PRO-1 dye displacement fluorescence; inhibition, % at 3 µM;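 active means inhibition above the plate cutoff, the mean of all test compounds on that plate plus 3 SD, cut at about 35% in these data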;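 further: 0% = DMSO alone and 100% = 100 µM mitoxantrone as full dye displacement; higher means more dye released from RNA so lower well fluorescence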
# HTRA1 inh: HTRA1 (human) protease inhibition. Q92743. recombinant HTRA1, FP-rhodamine activity-based probe, fluorescence polarization. inhibition, % at 5.96 µM. 340,000 tested, 0.5% active. AID 504803; in the data active means inhibition above about 36%;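 further: 0% = enzyme with DMSO and 100% = wells lacking enzyme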
# mABHD4 FP: inhibitors of mouse ABHD4; Q8VD66; 370,000 tested, 0.54% active; purified mABHD4, FP-Rh probe fluorescence polarization; inhibition, % at 8.92 µM;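 active means inhibition exceeding the mean over every tested compound plus 3 SD, cut at about 30% in these data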;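 further: 0% = plate median of compound wells and 100% = S159A mutant with DMSO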
#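 Assay system: mouse ABHD4 enzyme, wild type / Also added: fluorescent activity-based probe FP-Rh / Doses: single nominal dose of 8.92 µM, 0.89% DMSO final / Timing: 45 min compound pre-incubation plus 60 min probe step, 25 °C / Signal: FP readout, ex 525 nm / em 598 nm / Control set: S159A mutant/DMSO as 100%, compound-well median as 0%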
# HTRA1 inh conf: confirmation of human HTRA1 inhibitors | shares compounds with HTRA1 inh | recombinant HTRA1, FP-rhodamine activity-based probe, fluorescence polarization | inhibition, % at 5.96 µM | 1,600 tested, 66% active;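 active means mean inhibition over three repeats above a set limit taken from the earlier primary screen, cut at about 37% in these data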;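 further: 0% = HTRA1 with DMSO and 100% = wells lacking HTRA1; inhibitors block probe binding so polarization drops and inhibition rises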
# BSA TAMRA ctr: interferes with TAMRA-BSA probe, flagging TCR-CD3 hits. TAMRA-labeled BSA probe fluorescence counterscreen. shares compounds with TCR CD3 inh. 1,200 tested, 10% active. inhibition, % at 9.4 µM; in the data active means inhibition above about 23%;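 further: 0% = buffer low control and 100% = reference high control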
# TCR-CD3 inh conf: confirmation of human TCR-CD3 interaction inhibitors; shares compounds with TCR CD3 inh; TAMRA-labeled TCR probe fluorescence binding assay; inhibition, % at 9.4 µM; 1,200 tested, 48% active; AID 652036
# rCAG bind conf: r(CAG) RNA repeat binding, confirmation; shares compounds with rCAG binder; inhibition, % at 3 µM; TO-PRO-1 dye displacement fluorescence; 4,300 tested, 70% active;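 active means inhibition above a per-plate cutoff, the mean inhibition of sample wells plus 3 SD, cut at about 35% in these data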;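 further: loss of TO-PRO-1 fluorescence as compound displaces dye from 1x1 AA loop RNA; 0% = DMSO only wells and 100% = 100 µM mitoxantrone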
# dCAG dye counter: counter-screen for rCAG RNA binders: DNA CAG dye complex inhibitors; 4,300 tested, 94% active; shares compounds with rCAG binder; inhibition, % at 3 µM; d(CAG) DNA oligo TO-PRO-1 dye displacement, fluorescence;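 active means inhibition above its plate's cutoff, the mean test-well inhibition plus 3 SD, cut at about 4.8% in these data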;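 further: 0% = DNA dye mix with DMSO and 100% = 100 µM mitoxantrone; hits displace the dye from DNA and so lower well fluorescence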
# ABHD4 confirm: ABHD4 (mouse) inhibition, FP confirmation | AID 720658 | purified mABHD4, FP-Rh probe fluorescence polarization | inhibition, % at 8.92 µM | 1,800 tested, 55% active | shares compounds with mABHD4 FP;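 active means mean inhibition across replicates above the hit cutoff set in the primary screen, cut at about 30% in these data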;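 further: 0% = wild-type ABHD4 with DMSO and 100% = catalytically dead S159A mutant with DMSO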
# Active calls of the source: *; . = not tested or not shown. Unless noted, no stated cut-off is given here; in the data, active means inhibition above about 19%; inactive means the rest.
SMILES,TCR CD3 inh,SIAE inh,rCAG binder,HTRA1 inh,mABHD4 FP,HTRA1 inh conf,others
O=[N+]([O-])c1ccc(N2CCCCCC2)c2nonc12,79*,-17,-375,15,23,.,BSA TAMRA ctr=103*;TCR-CD3 inh conf=87*
CC(=O)Nc1ccc(CC(=O)N2CCN(Cc3ccccc3)CC2)cc1,-4,-1,-1,0,1,.,
O=C1C=C(N2CC2)c2ccccc2C1=O,17,17,32,51*,67*,31,ABHD4 confirm=30*
CN1CCC(c2c[nH]c3ccccc23)C1 (stereo not given),23*,-5,3,4,3,.,BSA TAMRA ctr=1;TCR-CD3 inh conf=3
Cc1ccc(-n2c(O)c(C=NCc3cccnc3)c(=O)[nH]c2=O)cc1C,-7,-6,0,1,7,.,
CCCCCC[N+](=O)[O-],2,-1,-1,2,-2,.,
CCCCCCCCCCCCCCCC[N+](C)(C)C,6,5,7,54*,32*,78*,ABHD4 confirm=55*
CN(C)[C@@H]1C(=O)C(C(N)=O)=C(O)[C@@]2(O)C(=O)C3=C(O)c4c(O)cccc4[C@@](C)(O)C3[C@H](O)C12 (stereo not given in full),27*,17,55*,43*,68*,11,BSA TAMRA ctr=-2;TCR-CD3 inh conf=11;rCAG bind conf=21;dCAG dye counter=7.5*;ABHD4 confirm=22
c1ccc(C2CC2)c(OCC2=NCCN2)c1,4,-7,3,-1,-9,.,
C[C@]12CC[C@@H](O)C[C@@H]1CC[C@@H]1[C@@H]2CC[C@]2(C)C(=O)CC[C@@H]12,-8,-1,-4,1,-15,.,
COc1cc(/C=C2\C(=O)NC(=O)N(CCc3ccc(F)cc3)C2=O)ccc1O,-9,-9,43*,-12,3,.,rCAG bind conf=5;dCAG dye counter=1
C=CCn1c(O)c(C=Nc2ccc(F)cc2)c(=O)[nH]c1=O,0,-6,1,3,1,.,
C=CCn1c(O)c(/C(CC)=N/NC(=S)Nc2ccccc2)c(=O)[nH]c1=O,11,-3,1,-1,6,.,
C=CCN1C(=O)NC(=O)/C(=C/c2cccn2C)C1=O,-7,5,5,3,2,.,
Cc1cc(OC(=O)c2ccco2)c2c3c(c(=O)oc2c1)CCC3,7,5,-5,21,2,.,
C=CCn1c(O)c(C=Nc2ccc(N(CC)CC)cc2)c(=O)[nH]c1=O,16,14,12,36*,57*,3,ABHD4 confirm=3
CCN(CC)C(=O)c1ccc2c(c1)C1C(Cl)C(Sc3ccccc3[N+](=O)[O-])CC1C(C(=O)O)N2 (stereo not given),.,.,.,78*,.,77*,
Fc1cccc(-c2ccc3c(c2)CN(C(=S)NCCc2ccccc2)Cc2cnnn2-3)c1,0,-43,13,.,-8,.,
Cc1nc2ccccc2c(=O)n1/N=C/c1cc(Br)cc(Br)c1O,46*,2,9,36*,9,95*,BSA TAMRA ctr=-12;TCR-CD3 inh conf=47*
CN1C(=O)NC(=O)/C(=C/c2ccc([N+](=O)[O-])o2)C1=O,20*,4,21,.,-5,.,BSA TAMRA ctr=-6;TCR-CD3 inh conf=7
CC12CN3CN(C1)CC(C)(C3)C2=NO,6,8,-3,0,-1,.,
O=c1[nH]c(=S)n(C2CC2)c(O)c1/C=N/Nc1ccccc1,-16,-1,13,-4,-14,.,
CCN1C(=O)C(=Cc2ccc(C)s2)C(=O)N(CC)C1=S,-21,-55,24,-9,-18,.,
Cc1ccc(N2C(=O)NC(=O)/C(=C\c3cn(CC(=O)O)c4ccccc34)C2=O)cc1,-3,-45,9,-9,-5,.,
CN(C)[C@@H]1C(=O)C(C(N)=O)=C(O)[C@@]2(O)C(=O)C3=C(O)c4c(O)ccc(Cl)c4[C@@](C)(O)C3C[C@@H]12 (stereo not given in full),12,11,33,40*,60*,17,ABHD4 confirm=25
SMILES,TCR CD3 inh,SIAE inh,rCAG binder,HTRA1 inh,mABHD4 FP,HTRA1 inh conf,others
CC(Cc1ccc(O)cc1)NCC(O)c1ccc(O)c(O)c1 (stereo not given),8,9,30,54*,53*,53*,ABHD4 confirm=60*
O=P(Oc1ccccc1)(Oc1ccccc1)C(O)c1ccccc1 (stereo not given),9,1,-3,-3,14,.,
CC(=Nc1ccccc1N)c1c(O)n(C)c(=O)[nH]c1=O,-2,3,-2,-4,2,.,
Cc1ccc2c(c1Cl)NC(C(=O)O)C1CC(Sc3ccccc3[N+](=O)[O-])C(Cl)C21 (stereo not given),.,.,.,43*,.,41*,
CCOc1ccc(N2C(=O)/C(=C\c3cccs3)C(=O)NC2=S)cc1,-63,-37,39*,.,-123,.,rCAG bind conf=9;dCAG dye counter=7.3*
COc1ccc(OC)c(N2C(=O)NC(=O)/C(=C\c3ccc([N+](=O)[O-])s3)C2=O)c1,-32,-8,92*,31,-35,.,rCAG bind conf=74*;dCAG dye counter=34*
O=c1c2ccccc2nc(/C=C/c2ccc(O)c(O)c2)n1-c1ccccc1,4,-10,15,64*,19,87*,
O=c1[nH]c(=S)n(C2CC2)c(O)c1/C=N/Nc1cccc2ccccc12,-4,11,34,41*,27,22,
N#C[C@H](O[C@@H]1O[C@H](CO[C@@H]2O[C@H](CO)[C@@H](O)[C@H](O)[C@H]2O)[C@@H](O)[C@H](O)[C@H]1O)c1ccccc1,-4,1,-1,-2,-2,.,
CC(C)Nc1ccc(Nc2ccccc2)cc1,-3,12,7,69*,43*,53*,ABHD4 confirm=34*
COc1ccc(N2C(=O)/C(=C/c3ccc(OC)c(OC)c3)C(=O)NC2=S)cc1,-4,-3,22,0,4,.,
Nc1ccc(Sc2ccc(N)cc2)cc1,6,7,4,8,3,.,
CCCCn1c(O)c(C(CC)=NCCN2CCOCC2)c(=O)[nH]c1=O,1,-4,1,4,4,.,
O=C(O)c1ccc2c(c1)C1C(Cl)C(Sc3ccccc3[N+](=O)[O-])CC1C(c1cccc([N+](=O)[O-])c1)N2 (stereo not given),.,.,.,81*,.,.,

# Bioassay records deposited in PubChem by The Scripps Research Institute Molecular Screening Center.
